Measured values from ChEMBL document CHEMBL4028881, “Synthesis, Pharmacology, and Molecular Docking Studies on 6-Desoxo-N-methylmorphinans as Potent μ-Opioid Receptor Agonists” (J Med Chem, 2017).

Legend:
[1] = target: Mu-type opioid receptor (Homo sapiens) (UniProt P35372); test: Displacement of [3H]-DAMGO from recombinant human MOR expressed in CHO cell membranes after 60 mins by liquid scintillation counting
Procedure, shortened: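 Competition binding on membranes from CHO cells stably transfected with recombinant human MOR. Affinity is reported as Ki. Values are mean ± SEM of at least three independent experiments.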

[2] = target: Mu-type opioid receptor (Homo sapiens) (UniProt P35372); test: Agonist activity at recombinant human MOR expressed in CHO cell membranes after 60 mins by [35S]GTPgammaS binding assay; format: functional
Procedure, shortened: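 [35S]GTPγS binding stimulated by ligand in membranes from CHO cells stably expressing human MOR. Values are mean ± SEM of at least three independent experiments.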

Mus musculus = test: Potency index, ratio of moprhine ED50 for antinociceptive activity in sc dosed […] mouse to compound ED50 for antinociceptive activity in sc dosed CD1 mouse; format: functional
Homo sapiens = species: Homo sapiens; test: Selectivity ratio of Ki for recombinant human DOR expressed in CHO cell membranes to Ki for recombinant human MOR expressed in CHO cell membranes; format: cell-based

Sequence of Mu-type opioid receptor (Homo sapiens) (P35372 whole entry): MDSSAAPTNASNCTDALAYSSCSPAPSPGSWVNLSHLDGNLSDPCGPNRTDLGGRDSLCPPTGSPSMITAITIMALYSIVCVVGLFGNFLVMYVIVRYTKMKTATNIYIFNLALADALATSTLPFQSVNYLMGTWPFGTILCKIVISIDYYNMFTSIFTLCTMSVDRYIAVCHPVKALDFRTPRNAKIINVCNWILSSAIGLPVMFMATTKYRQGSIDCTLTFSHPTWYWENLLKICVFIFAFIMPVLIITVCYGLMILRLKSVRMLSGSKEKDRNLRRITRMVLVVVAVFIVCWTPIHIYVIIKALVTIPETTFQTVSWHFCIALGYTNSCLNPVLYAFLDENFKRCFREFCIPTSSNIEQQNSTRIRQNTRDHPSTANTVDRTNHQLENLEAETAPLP

Compound | inhibition [1] | Activity [2] | Ratio ED50 (Mus musculus) | Ratio Ki (Homo sapiens)
CN1CC[C@]23c4c5ccc(O)c4O[C@H]2C(=O)CC[C@@]3(OCc2ccccc2)[C@H]1C5 | Dose-dependent effect | Dose-dependent effect | <=1020 | 
CO[C@@]12CCC(=O)[C@]3(C)Oc4c(O)ccc5c4[C@@]31CCN(C)[C@@H]2C5 | Dose-dependent effect | Dose-dependent effect | <=1020 | 
CN1CC[C@]23c4c5ccc(O)c4O[C@H]2CCC[C@@]3(OCc2ccccc2)[C@H]1C5 | Dose-dependent effect | Dose-dependent effect | <=1020 | 21
CN1CC[C@]23c4c5ccc(O)c4O[C@H]2CCC[C@@]3(O)[C@H]1C5 | Dose-dependent effect | Dose-dependent effect | <=1020 | 
CO[C@@]12CCC(=O)[C@@H]3Oc4c(O)ccc5c4[C@@]31CCN(C)[C@@H]2C5 | Dose-dependent effect | Dose-dependent effect | <=1020 | 
CO[C@@]12CCC[C@]3(C)Oc4c(O)ccc5c4[C@@]31CCN(C)[C@@H]2C5 |  |  | <=1020 | 
CO[C@@]12CCC[C@@H]3Oc4c(O)ccc5c4[C@@]31CCN(C)[C@@H]2C5 | Dose-dependent effect | Dose-dependent effect | <=1020 | 
